From PubChem
TAAR1 agonist: human TAAR1 agonism | activation, % at 3 µM | CHO RD-HGA16 TAAR1, Fluo-8 calcium fluorescence; vehicle wells 0%, saturating PEA agonist 100% | 360,000 compounds, 0.99% hits | Q96RJ0;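 active means activation above the mean activation of all test compounds in the run plus 3 SD, cut at about 38% in these data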
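test system = CHO RD-HGA16 cells carrying human TAAR1 plus Gα16 | schedule = 17-24 h seeding, 75 min 37 °C dye, 30 min RT | compound dosing = 3 µM single concentration | control set = DMSO and PEA EC100 | replicates = n 1 | signal = Fluo-8 fluorescence, 5 s baseline then 140 s kinetic read | measure = percent activation vs PEA EC100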
TAAR1 antagonist: antagonists of human TAAR1; Q96RJ0; CHO RD-HGA16 TAAR1, Fluo-8 calcium fluorescence, antagonist; inhibition, % at 3 µM; 360,000 compounds, 1.5% hits; AID 624466;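 active means inhibition above a per-plate cutoff, the mean inhibition of test compounds on that plate plus 3 SD, cut at about 49% in these data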
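Assay system: CHO-derived RD-HGA16 cells stably expressing human TAAR1 plus Gα16. Timing: 140 s kinetic read after compound, 140 s after agonist. Technique: kinetic Fluo-8 calcium fluorescence measurement. Measure: % inhibition of agonist calcium response.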
GPR7 antag: human neuropeptides B/W receptor 1 antagonism | inhibition, % at 4.4 µM | P48145 | 290,000 compounds, 1.1% hits | GPR7-expressing cells, fluorescence antagonist assay; in the data active means inhibition above about 16%, passing the limit was not always enough;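 further: cells stimulated with the agonist NPW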
OX1R antag-1: antagonists of human orexin 1 receptor; O43613; CHO/OX1R cells, Fluo-8 calcium fluorescence, orexin A; inhibition, % at 5 µM; 330,000 compounds, 0.43% hits;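 active means inhibition above its plate's threshold, mean inhibition of all tested compounds on the plate plus 3 SD, cut at about 37% in these data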
Target sequence (O43613 whole entry, looked up): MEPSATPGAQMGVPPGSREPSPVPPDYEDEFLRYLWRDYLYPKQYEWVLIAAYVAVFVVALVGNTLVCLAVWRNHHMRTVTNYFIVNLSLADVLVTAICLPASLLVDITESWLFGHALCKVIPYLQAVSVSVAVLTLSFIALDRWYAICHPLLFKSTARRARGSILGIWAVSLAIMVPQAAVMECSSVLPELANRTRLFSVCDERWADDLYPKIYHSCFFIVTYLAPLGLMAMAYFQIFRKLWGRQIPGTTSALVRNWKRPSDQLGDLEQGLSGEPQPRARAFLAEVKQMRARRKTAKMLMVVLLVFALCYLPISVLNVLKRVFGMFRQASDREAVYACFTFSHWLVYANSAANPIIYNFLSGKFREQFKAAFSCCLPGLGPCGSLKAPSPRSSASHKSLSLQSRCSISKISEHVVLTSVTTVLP
CHO parental Ca: counter-screen: ATP calcium response change in parental CHO cells | 330,000 compounds, 0.63% hits | inhibition, % at 5.6 µM | parental CHO-K1, ATP-induced calcium, Fluo-8 fluorescence;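 active means inhibition above that plate's mean sample inhibition plus 3 SD, cut at about 26% in these data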
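Assay system – parental CHO cells · Reagent – ATP stimulus · Detection – intracellular calcium via Fluo-8 no-wash fluorescent dye · Evaluation – percent inhibition of ATP-evoked calcium rise, normalized to controls · Controls – ATP wells versus no-ATP DMSO wells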
OX1R antag-2: blocks the human orexin 1 receptor; OX1R-expressing cells, FRET antagonist read-out; inhibition, % at 6.6 µM; 330,000 compounds, 1.8% hits; AID 485270; in the data active means inhibition mostly above about 38%, no sharp cut-off; inactive means mostly below about 40%
nonsel antag count: nonselective antagonist in TAAR1 antagonist counter-screen; shares compounds with TAAR1 antagonist; counterscreen cell line, calcium fluorescence, antagonist mode; inhibition, % at 3 µM; 2,400 compounds, 77% hits; in the data active means inhibition above about 22%;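 further: CHO-Ga16 host cells stimulated with ATP at an EC80 level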
TAAR1 antag conf: confirmation of human TAAR1 antagonists. shares compounds with TAAR1 antagonist. TAAR1-expressing cells, fluorescence antagonist read-out. inhibition, % at 3 µM. 2,400 compounds, 40% hits; in the data active means inhibition above about 49%;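 further: CHO-Ga16 host cells challenged with agonist PEA near its EC80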
Ga16 nonsel ag: nonselective Ga16 agonism, counter-screen; shares compounds with TAAR1 antagonist; Ga16-expressing cells, calcium fluorescence, agonist counterscreen; activation, % at 3 µM; 2,400 compounds, 18% hits; in the data active means activation above about 12%
TAAR1 ag count: activates human TAAR1 in antagonist counter-screen; 2,400 compounds, 2% hits; activation, % at 3 µM; hTAAR1 cell line, fluorescence activation, agonist mode; shares compounds with TAAR1 antagonist; AID 651955; in the data active means activation above about 37%;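 further: CHO cells stably expressing TAAR1 with calcium dye readout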
Hits are given with their value. Sampled rows, rich in hits. Any-hit rate of the full collection: about 4.6%.

`O=C1c2cccc3c2C2(O)c4c1cccc4C(=O)c1cccc(c12)C3=O` gave TAAR1 agonist inactive, TAAR1 antagonist 71, nonsel antag count 33, TAAR1 antag conf 51, Ga16 nonsel ag inactive and TAAR1 ag count inactive.
`COC(=O)C1=C(C)N(Cc2ccccc2C(F)(F)F)C(=NCc2ccc3c(c2)OCO3)NC1c1ccc(C(F)(F)F)cc1` (configuration not stated) gave TAAR1 agonist inactive and TAAR1 antagonist inactive.
For COc1ccc(NC(=O)C(=O)Nc2cccc3cccnc23)c(OC)c1 the results were TAAR1 agonist inactive, TAAR1 antagonist inactive, GPR7 antag inactive, OX1R antag-1 inactive, CHO parental Ca inactive and OX1R antag-2 inactive.
COc1cccc(CN2CCN(C(=O)c3cc(-c4ccncc4)nc4ccc(C)cc34)CC2)c1 was read as TAAR1 agonist inactive, TAAR1 antagonist 77, GPR7 antag inactive, OX1R antag-1 inactive, CHO parental Ca inactive, OX1R antag-2 inactive, nonsel antag count 24, TAAR1 antag conf inactive, Ga16 nonsel ag inactive and TAAR1 ag count inactive.
For COc1c(C)cc(Br)cc1C(=O)Nc1cccc(NC(=O)c2ccco2)c1 the results were GPR7 antag inactive, OX1R antag-1 inactive, CHO parental Ca inactive and OX1R antag-2 inactive.
`COc1ccc(C2=Nc3ccccc3N(C(=O)c3ccc(C(F)(F)F)cc3)C2C(=O)Nc2c(C)cccc2C)cc1` (configuration not stated) gave TAAR1 agonist inactive and TAAR1 antagonist inactive.
Screening O=C(Nc1ccc2oc(-c3cccnc3)nc2c1)c1ccc(Br)o1 returned TAAR1 agonist inactive, TAAR1 antagonist 52, GPR7 antag inactive, OX1R antag-1 inactive, CHO parental Ca inactive, OX1R antag-2 inactive, nonsel antag count inactive, TAAR1 antag conf inactive, Ga16 nonsel ag inactive and TAAR1 ag count inactive.
`COc1ccc(N(C(=O)c2snc(C(N)=O)c2N)C(C(=O)NCc2ccccc2)c2ccc(O)cc2)cc1OC` (configuration not stated) gave TAAR1 agonist inactive, TAAR1 antagonist inactive and GPR7 antag inactive.
For CCc1ccc(S(=O)(=O)NCc2csc(-c3ccccc3)n2)s1 the results were TAAR1 agonist inactive, TAAR1 antagonist inactive, GPR7 antag inactive, OX1R antag-1 inactive, CHO parental Ca inactive and OX1R antag-2 inactive.
`CC(C(=O)Nc1nc(-c2ccc(F)c(F)c2)cs1)N1C(=O)C2CC=CCC2C1=O` (configuration not stated) gave TAAR1 agonist inactive, TAAR1 antagonist 78, OX1R antag-1 inactive, CHO parental Ca inactive, OX1R antag-2 inactive, nonsel antag count 45, TAAR1 antag conf 60, Ga16 nonsel ag inactive and TAAR1 ag count inactive.
Screening COc1ccc(C(C(=O)NCC2CCCO2)N(Cc2cccs2)C(=O)c2snc(C(N)=O)c2N)cc1 (configuration not stated) returned TAAR1 agonist inactive, TAAR1 antagonist 59, GPR7 antag inactive, OX1R antag-1 inactive, CHO parental Ca inactive, OX1R antag-2 inactive, nonsel antag count 23, TAAR1 antag conf 58, Ga16 nonsel ag 27 and TAAR1 ag count inactive.
`Cc1c(/C=N/NC(=O)c2ccccc2O)c2ccccn2c1C(=O)c1ccc(F)cc1` gave TAAR1 agonist inactive, TAAR1 antagonist 93, GPR7 antag inactive, OX1R antag-1 inactive, CHO parental Ca inactive, OX1R antag-2 inactive, nonsel antag count 48, TAAR1 antag conf 94, Ga16 nonsel ag 12 and TAAR1 ag count inactive.
Cc1ccccc1C(=O)c1cccn1CC(=O)NCCCN1CCCCC1 was read as TAAR1 agonist inactive, TAAR1 antagonist inactive, GPR7 antag inactive, OX1R antag-1 inactive, CHO parental Ca inactive and OX1R antag-2 inactive.
COc1ccc(-c2noc(CCC(=O)N3CCN(c4ccccc4C(F)(F)F)CC3)n2)cc1 was read as TAAR1 agonist inactive, TAAR1 antagonist 65, OX1R antag-1 inactive, CHO parental Ca inactive, OX1R antag-2 inactive, nonsel antag count 28, TAAR1 antag conf inactive, Ga16 nonsel ag inactive and TAAR1 ag count inactive.
`CCN(CC(=O)Nc1c(F)cccc1F)C(=O)Cc1c(C)nc2ccccc2c1C` gave TAAR1 agonist inactive, TAAR1 antagonist inactive, OX1R antag-1 inactive, CHO parental Ca inactive and OX1R antag-2 inactive.
`C[C@@H]1CN([C@H](C)CO)C(=O)c2cc(Br)cnc2O[C@H]1CN(C)Cc1ccccc1F` gave TAAR1 agonist inactive and TAAR1 antagonist inactive.
Screening COc1ccc(-c2cc(C(=O)N/N=C/c3cc(OC)c(OC)cc3OC)c3ccccc3n2)cc1 returned TAAR1 agonist inactive, TAAR1 antagonist 68, OX1R antag-1 inactive, CHO parental Ca inactive, OX1R antag-2 inactive, nonsel antag count 28, TAAR1 antag conf inactive, Ga16 nonsel ag inactive and TAAR1 ag count inactive.
`c1ccc(-c2nc(SCc3nc4ccccc4[nH]3)c3oc4ccccc4c3n2)cc1` gave TAAR1 agonist inactive, TAAR1 antagonist 54.3, OX1R antag-1 inactive, CHO parental Ca inactive, OX1R antag-2 inactive, nonsel antag count inactive, TAAR1 antag conf inactive, Ga16 nonsel ag inactive and TAAR1 ag count inactive.
For O=C(c1ccc2c(c1)C(=O)N(Cc1ccco1)C2=O)N1CCOCC1 the results were TAAR1 agonist inactive, TAAR1 antagonist inactive, GPR7 antag inactive, OX1R antag-1 inactive, CHO parental Ca inactive and OX1R antag-2 inactive.
For CS(=O)(=O)Nc1cccc(NC(=O)C2Cc3c(-c4cccc(F)c4)ccnc3O2)c1 (configuration not stated) the results were TAAR1 agonist inactive and TAAR1 antagonist inactive.
`CC(=O)Nc1cccc(NC(=O)c2cc(-c3cccnc3)nc3ccc(Cl)cc23)c1` gave TAAR1 agonist inactive, TAAR1 antagonist 86, GPR7 antag inactive, OX1R antag-1 inactive, CHO parental Ca inactive, OX1R antag-2 inactive, nonsel antag count 31, TAAR1 antag conf 55, Ga16 nonsel ag inactive and TAAR1 ag count inactive.
Screening COC(=O)[C@@]1(Sc2ccc(C)cc2)CC(=O)N(C(=O)CCc2ccccc2)[C@@H]1c1ccccc1 returned TAAR1 agonist inactive and TAAR1 antagonist inactive.
O=C(NCc1cccc(Br)c1)c1cc(-c2ccccc2)nn1CC1CC(c2cccnc2)=NO1 (configuration not stated) was read as TAAR1 agonist inactive, TAAR1 antagonist 56, OX1R antag-1 inactive, CHO parental Ca inactive, OX1R antag-2 inactive, nonsel antag count 21, TAAR1 antag conf inactive, Ga16 nonsel ag inactive and TAAR1 ag count inactive.
